Screening data: PubChem BioAssay, several laboratories
A selection: hits, their analogues and other compounds. The true share with any hit is near 3.7%.
OX1R antag-1 = blocks the human orexin 1 receptor; O43613; OX1R-expressing cells, FRET antagonist read-out; inhibition, % at 6.6 µM; 330,000 tested, 1.8% active; in the data active = inhibition mostly above about 38%, no sharp cut-off; inactive = mostly below about 40%;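 also: 0% = agonist challenge alone and 100% = reference antagonist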
GPR7 antag = human neuropeptides B/W receptor 1 antagonism; GPR7-expressing cells, fluorescence antagonist assay; inhibition, % at 4.4 µM; 290,000 tested, 1.1% active; in the data active = inhibition above about 16%, passing the limit was not always enough;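 also: cells stimulated with the agonist NPW; 0% = agonist with vehicle and 100% = vehicle without agonist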
PGE2 EP2 inh = inhibitors of human EP2 prostaglandin E2 receptor. inhibition, % at 25 µM. P43116. 260,000 tested, 0.52% active. C6 glioma cells expressing human EP2, cAMP TR-FRET; cells stimulated with saturating PGE2. AID 1422;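 active = percent inhibition above 40 after rounding to a whole number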;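 also: rat C6 glioma host cells with rolipram phosphodiesterase inhibitor present; the protocol text gives 20 µM as final concentration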
Target sequence (P43116 whole entry, looked up): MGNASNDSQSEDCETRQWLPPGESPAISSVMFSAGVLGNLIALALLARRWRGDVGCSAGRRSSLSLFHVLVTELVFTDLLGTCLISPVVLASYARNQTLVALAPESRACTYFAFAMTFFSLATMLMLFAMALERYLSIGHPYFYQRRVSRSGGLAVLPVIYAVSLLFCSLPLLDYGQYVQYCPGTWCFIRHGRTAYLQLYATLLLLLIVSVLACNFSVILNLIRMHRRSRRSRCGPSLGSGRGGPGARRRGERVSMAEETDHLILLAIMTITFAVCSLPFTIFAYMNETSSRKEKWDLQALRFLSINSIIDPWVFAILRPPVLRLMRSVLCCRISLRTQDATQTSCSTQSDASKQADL
EP2 modulator = modulators of human EP2 prostaglandin E2 receptor; induction, % at 25 µM; EP2-expressing cells, cAMP HTRF FRET, PGE2 co-stimulation; AID 940; 260,000 tested, 0.83% active; P43116;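 active = compounds whose cAMP rise, as percent of the full-agonist control response, exceeds 60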;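 also: rat C6 glioma line stably carrying human EP2 under a CMV promoter; the protocol text gives 20 µM as final concentration; 100% = response of wells given 1 µM PGE2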
OX1R antag-2 = antagonists of human orexin 1 receptor; O43613; CHO/OX1R cells, Fluo-8 calcium fluorescence, orexin A; inhibition, % at 5 µM; 330,000 tested, 0.43% active;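 active = inhibition above its plate's threshold, mean inhibition of all tested compounds on the plate plus 3 SD, cut at about 37% in these data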;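 also: 0% = orexin A challenge wells and 100% = SB-334867-A antagonist wells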
CHO parental Ca = counter-screen for OX1R antagonists: effect in parental CHO cells; inhibition, % at 5.6 µM; 330,000 tested, 0.63% active; parental CHO-K1, ATP-induced calcium, Fluo-8 fluorescence;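 active = inhibition above that plate's mean sample inhibition plus 3 SD, cut at about 26% in these data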;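 also: 0% = ATP-challenged DMSO wells and 100% = DMSO wells without ATP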
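Material: parental CHO cells / Compound: single nominal dose of 5.6 µM per compound / Signal: Fluo-8 fluorescence / Replicates: singlicate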
GPR7 antag conf = human GPR7 antagonism, confirmation assay; shares compounds with GPR7 antag; GPR7-expressing cells, calcium fluorescence antagonist mode; inhibition, % at 4.4 µM; 2,400 tested, 52% active; AID 1952; in the data active = inhibition above about 24%;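 also: stimulated with the GPR7 agonist NPW; 0% = agonist plus vehicle and 100% = vehicle alone without agonist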
MCHR1 antag = counter-screen for GPR7 antagonists: antagonists of human MCHR1 | shares compounds with GPR7 antag | AID 2148 | inhibition, % at 4.4 µM | 2,400 tested, 62% active | MCHR1-expressing cells, fluorescence antagonist assay; in the data active = inhibition above about 22%;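 also: 0% = vehicle with agonist and 100% = vehicle without agonist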
* marks the source's active call; other numbers are inactive results; . = not tested or not shown.

SMILES	OX1R antag-1	GPR7 antag	PGE2 EP2 inh	EP2 modulator	OX1R antag-2	CHO parental Ca	GPR7 antag conf	MCHR1 antag
CCOc1ccc(C2CC(c3ccc(CC)cc3)n3nc(N)nc3N2)cc1 (stereo unspecified)	7	7	7	12	-6	-6	.	.
CC1CCN(C(=O)c2cc(S(=O)(=O)N3CCCCC3)c[nH]2)CC1	8	27*	.	.	-12	-10	6	5
Nc1ccc2nc(-c3ccccc3)[nH]c2c1	11	-2	15	-38	-11	-1	.	.
O=C(NC(NC(=S)Nc1ccccc1Cl)C(Cl)(Cl)Cl)c1cccc(Cl)c1 (stereo unspecified)	46	27*	7	6	19	4	49*	61*
COc1ccc(CNCC(O)(c2ccc(Cl)cc2)c2ccc(Cl)cc2)cc1	9	31*	10	-3	-21	-16	39*	56*
O=C(O)c1cc([N+](=O)[O-])ccc1NCCO	33	1	10	15	-8	-4	.	.
CCOC(=O)C1(P(=O)(c2ccc(Cl)cc2)c2ccc(Cl)cc2)CCC1	16	25*	11	41	-21	-20	9	4
CC(C)CC(NC(=O)C1CCC(C)CC1)C(=O)Nc1cccnc1 (stereo unspecified)	6	28*	8	-6	-27	-9	-13	34*
CCOC(=O)CCc1c(C)c2ccc(OCC)c(C)c2oc1=O	9	32*	6	23	-17	1	42*	30*
COc1ccc(CNC(=O)CCCCCn2c(SCC#N)nc3cc4c(cc3c2=O)OCO4)cc1	16	2	8	-4	-12	-5	.	.
Cc1ccc(-n2c(Cc3cccn3C)nnc2SCC(=O)N2CCN(c3ccccc3)CC2)cc1	3	-12	0	-11	-26	-20	.	.
CC(=O)c1cccc(NC(=O)N2CC(C)OC(C)C2)c1 (stereo unspecified)	16	-17	.	.	-14	0	.	.
O=[N+]([O-])c1ccc(-c2csc3[n+]2CCS3)cc1	74*	29*	17	13	-20	-13	-1	14
CN1CCN(c2ccc(Cl)cc2NC(=O)/C=C/c2cccc(F)c2)CC1	0	27*	4	-56	-10	7	43*	28*
CC(C)(C)NC(=O)/C(=C/c1ccccc1F)NC(=O)c1ccc([N+](=O)[O-])cc1	33	-4	8	9	-25	-24	.	.
CSc1cccc(NC(=O)Cc2ccccc2[N+](=O)[O-])c1	18	27*	6	-23	-16	5	-9	8
Cc1ccc(NC(=O)CN(C)C2CCCCC2)cc1Cl	.	25*	.	.	.	.	21	24*
Cc1sc(NC(=O)CCC(=O)O)c(C#N)c1C	13	-8	6	-4	-7	-5	.	.
C/C(CC(=O)Nc1ccc2c(c1)OCCO2)=N\NC(=O)c1ccc([N+](=O)[O-])cc1Cl	64	34*	.	.	8	-4	-5	-1
CC1CCCC(NC(=O)CCn2c(=S)oc3ccccc32)C1C (stereo unspecified)	7	15	6	7	-23	-14	.	.
Cc1ccc(NC(=O)CNc2cccc(S(=O)(=O)N3CCCC3)c2)cc1F	22	.	.	.	-10	5	.	.
CCCCOc1nc2c(c(=O)n(C)c(=O)n2C)n1C	9	-8	2	3	-15	-11	.	.
CCOc1cc(/C=C2\NC(=O)NC2=O)ccc1OC(C)C(=O)O (stereo unspecified)	42*	32*	.	.	-12	-6	-16	-8
COc1ccc(Cl)cc1Nc1nc(N)c2ccccc2n1	23	10	.	.	-6	13	.	.
COc1ccccc1-c1noc(CCC(=O)Nc2cccc(C(F)(F)F)c2)n1	30	7	2	4	-26	5	.	.
SMILES	OX1R antag-1	GPR7 antag	PGE2 EP2 inh	EP2 modulator	OX1R antag-2	CHO parental Ca	GPR7 antag conf	MCHR1 antag
Cc1ccc(S(=O)(=O)N2CCCCC2)cc1C(=O)N(C)CCOc1ccccc1	21	23*	.	.	-28	-23	20	22*
Cc1ccc(NC(=O)C2CC(=O)n3c(nc4ccccc43)N2)cc1C (stereo unspecified)	12	-6	8	21	-4	11	.	.
Clc1ccc(-c2csc(=Nc3cccnc3)n2CCCn2ccnc2)cc1Cl	38	28*	11	-7	-31	-24	28*	40*
CCN(Cc1ccccc1)Cc1nnnn1Cc1ccccc1	16	26*	5	18	-22	-13	18	16
O=C(CN1CCN(Cc2ccc3c(c2)OCO3)CC1)Nc1ccc2c(c1)OCCO2	.	2	15	-4	.	.	.	.
CCOc1cccc(-c2c(C(=O)N/N=C/c3ccc(C)s3)nnn2-c2nonc2N)c1	12	-14	.	.	-9	-3	.	.
CN(C)CCCNc1cc(C(C)(C)C)nc2c(-c3ccccc3)cnn12	4	67*	10	5	8	27	66*	67*
O=C(N/N=C\c1ccc([N+](=O)[O-])o1)c1cncc(Br)c1	32	-2	7	-24	-5	-4	.	.
Brc1c(CSc2nnc(-c3ccco3)o2)nc2ccccn12	31	24*	17	8	-10	-24	10	-4
CC1CCN(C(=O)CN2C(=O)NC(C)(c3ccc4ccccc4c3)C2=O)CC1 (stereo unspecified)	9	.	.	.	-21	-17	.	.
CCCCn1c(=N)n(CC(O)c2ccccc2)c2ccccc21 (stereo unspecified)	16	31*	3	-10	-27	-20	4	9
CC(C)(C)NC(=O)CN(c1cccc([N+](=O)[O-])c1)S(=O)(=O)c1ccccc1	2	-1	10	8	-20	-20	.	.
Cc1cc(C)nc(N/N=C/c2ccccc2Cl)n1	8	23*	11	-20	-19	-11	2	8
CC1CCC/C(=N\NC(=S)NCc2ccccc2)C1 (stereo unspecified)	15	-20	7	14	-18	-10	.	.
COc1ccc(OCc2nc(C#N)c(N3CCN(c4ccc(OC)cc4)CC3)o2)cc1	.	43*	10	-76	.	.	48*	50*
Cc1ccc(NC(=O)CSc2ncnc3ccccc23)cc1S(=O)(=O)N1CCOCC1	18	7	10	5	-9	7	.	.
COc1ccc(CN(C)C(=O)c2ccc(NS(=O)(=O)c3ccccc3)cc2)c(OC)c1	22	.	.	.	-26	-11	.	.
CC(=O)c1ccc(NC(=O)Nc2cccc(Cl)c2)cc1	72*	29*	21	-50	35	38*	37*	67*
O=C(N/N=C/c1c[nH]c2ccccc12)c1cc(Cl)ccc1O	22	36*	.	.	-6	2	10	27*
